Five compounds from ChEMBL document CHEMBL3576810, “Pentacyclic antibiotics from a tidal mud flat-derived actinomycete” (J Nat Prod, 2015) can be followed below.

One assay has as its system Proteus hauseri. In words: Antibacterial activity against Proteus hauseri NBRC 3851 incubated for 12 hrs at 37 degC. The format is functional. As to conditions: NBRC 3851, 12 h. Put shortly:
(§1)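 Bacteria grown overnight in LB broth at 37 °C, centrifuged and washed twice in sterile water. DMSO compound stocks serially 2-fold diluted in Plate Count Broth over 50 to 0.8 μg/mL. Inoculum 5 × 10^5 cfu/mL final, 12 h at 37 °C. MIC taken as lowest concentration with no visible growth. Ampicillin reference.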

In another assay the test system is Salmonella enterica. Put plainly: Antibacterial activity against Salmonella enterica ATCC 14028 incubated for 12 hrs at 37 degC. As to conditions: ATCC 14028, 12 h. The format is functional. In short, it runs like this:
as §1

The subject of a further assay is Staphylococcus aureus. In words: Antibacterial activity against Staphylococcus aureus ATCC 25923 incubated for 12 hrs at 37 degC. Format: functional. As to conditions: ATCC 25923, 12 h. Put shortly: as §1
In a further assay the test system is Kocuria rhizophila. In words: Antibacterial activity against Kocuria rhizophila NBRC 12708 incubated for 12 hrs at 37 degC. The format is functional. Particulars: NBRC 12708, 12 h. Put shortly: as §1
Another assay deals with Bacillus subtilis. Put plainly: Antibacterial activity against Bacillus subtilis ATCC 6633 incubated for 12 hrs at 37 degC. The format is functional. Particulars: ATCC 6633, 12 h. In short, it runs like this:
as §1

The test system of another assay is MDA-MB-231. Put plainly: Cytotoxicity against human MDA-MB-231 cells after 72 hrs by sulforhodamine B assay. The format is functional, cell-based. As to conditions: MDA-MB-231, 72 h. Put shortly:
(§2)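 Cells seeded at 3 × 10^4 cells/mL and exposed to a range of compound concentrations at 37 °C, 5% CO2, for 72 h. Fixed with 10% TCA for 1 h, stained with 0.4% SRB in 1% acetic acid, dye dissolved in 10 mM Tris pH 10.0. Survival expressed relative to solvent control; IC50 by nonlinear regression. Etoposide positive control.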

Assay [1] relates to Trichophyton mentagrophytes. Put plainly: Antifungal activity against Trichophyton mentagrophytes IFM 40996. The format is functional, organism-based. In short, it runs like this: (§3)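 Fungi grown on potato dextrose agar for 2 weeks at 28 °C. Spores harvested, washed twice and suspended at 5 × 10^5 spores/mL, then diluted into potato dextrose broth (5 × 10^4 cells/mL) with test compound in DMSO (0.5% final). DMSO solvent control; amphotericin B positive control.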

The test system of a further assay is K562. In words: Cytotoxicity against human K562 cells after 72 hrs by sulforhodamine B assay. Format: functional, cell-based. As to conditions: K562, 72 h. In short, it runs like this: as §2
The test system of another assay is HCT-116. In words: Cytotoxicity against human HCT116 cells after 72 hrs by sulforhodamine B assay. The format is functional, cell-based. Particulars: HCT-116, 72 h. In short, it runs like this:
as §2

Assay [2] is described as follows: Cytotoxicity against human SNU638 cells after 72 hrs by sulforhodamine B assay. The format is functional, cell-based. Particulars: SNU-638, 72 h. Put shortly: as §2
In a further assay the test system is Trichophyton rubrum. Put plainly: Antifungal activity against Trichophyton rubrum NBRC 9185. The format is functional, organism-based. In short, it runs like this: as §3
For a further assay, the system named is A549. Put plainly: Cytotoxicity against human A549 cells after 72 hrs by sulforhodamine B assay. The format is functional, cell-based. Particulars: A549, 72 h. Put shortly:
as §2

The subject of a further assay is Aspergillus fumigatus. Put plainly: Antifungal activity against Aspergillus fumigatus HIC 6094. Format: functional. Put shortly: as §3
Assay [3] is described as follows: Cytotoxicity against human SKHEP1 cells after 72 hrs by sulforhodamine B assay. Particulars: SK-HEP1, 72 h. Format: functional, cell-based. Put shortly:
as §2

The subject of a further assay is Candida albicans. Put plainly: Antifungal activity against Candida albicans ATCC 10231. Format: functional. In short, it runs like this:
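C. albicans grown in YPD medium for 48 h at 28 °C, centrifuged and washed twice with sterile water. Cells (5 × 10^4 cells/mL) in potato dextrose broth with test compound in DMSO (0.5% final). DMSO solvent control; amphotericin B positive control.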

A short description of assay [4]: Inhibition of Staphylococcus aureus ATCC 6538p sortase A delta24 mutant using H2N-Abz-LPXTG-Dap(Dnp)-NH2 fluorescent substrate incubated for 1 hr by fluorescence based assay. In short, it runs like this: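 Recombinant SrtAΔ24 (24 μg), srtA gene from S. aureus ATCC 6538p. Buffer 50 mM Tris-HCl, 150 mM NaCl, pH 7.5, 5 mM CaCl2, with 1 μg Abz-LPXTG-Dap(Dnp) peptide, 1 mM pentaglycine and compound at several concentrations (0.5% DMSO final). 1 h at 37 °C. Fluorescence read at excitation 317 nm, emission 420 nm. p-Hydroxymercuribenzoic acid positive control.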

pIC50: −log10 of the molar value. In brackets after ≈: the same amount, converted by molar mass. Activity calls are given as the source filed them. No cut-off for these calls is given here. Where only a bound is given, the exact number is not on record here.

On to `CC1(C)S[C@@H]2[C@H](NC(=O)[C@H](N)c3ccccc3)C(=O)N2[C@H]1C(=O)O` [AMPICILLIN], for which the MIC in the assay with Proteus hauseri is < 0.6 µM; in the assay on Salmonella enterica, 4.5 µM; in the assay with Staphylococcus aureus, 4.5 µM; against Kocuria rhizophila it was 0.6 µM; against Bacillus subtilis, 1.1 µM.

`CC(=O)Cc1cc(O)c2c(c1)CCc1c-2cc2c(c1O)C(=O)c1c(O)cc(O)cc1C2=O`: the pIC50 was < 4.00 in the assay on MDA-MB-231; 4.74 with K562; < 4.00 in the assay with HCT-116; < 4.00 in assay [2]; < 4.00 in the assay with A549; < 4.00 in assay [3]. In addition, the MIC in the assay with Proteus hauseri, against Salmonella enterica, in the assay with Staphylococcus aureus, against Kocuria rhizophila and in the assay with Bacillus subtilis was > 100 µg/mL in each case. In addition, the MIC entry (in assay [1]; in the assay on Trichophyton rubrum; in the assay on Aspergillus fumigatus; in the assay on Candida albicans) was “inactive” each time.

For `COc1cc([C@@H]2c3cc4c(cc3[C@@H](O[C@@H]3O[C@@H]5CO[C@@H](C)O[C@H]5[C@H](O)[C@H]3O)[C@H]3COC(=O)[C@H]23)OCO4)cc(OC)c1O` [ETOPOSIDE], the pIC50 is 4.97 in the assay with MDA-MB-231; 5.51 with K562; 5.72 in the assay with HCT-116; 6.30 in assay [2]; 6.10 in the assay on A549; 5.96 in assay [3].

Take `COc1ccc2oc3c(O)c4c(c(O)c3c(=O)c2c1O)-c1c(cc(CC(C)=O)c(C(=O)N[C@@](C)(CO)C(=O)O)c1O)CC4`: the pIC50 is 5.92 with MDA-MB-231; < 4.00 with K562; 6.05 in the assay with HCT-116; 6.10 in [2]; 5.77 in the assay with A549; 4.36 in [4]. The same compound had a pIC50 in [3] of 5.72. Also, the minimal inhibitory concentration (MIC) stood at 21.1 µM in the assay with Proteus hauseri; 0.7 µM in the assay with Salmonella enterica; 10.5 µM in the assay with Staphylococcus aureus; 10.5 µM in the assay on Kocuria rhizophila; 0.7 µM in the assay on Bacillus subtilis; 84.3 µM (≈ 50 µg/mL) in the assay on Aspergillus fumigatus. In the assay with Candida albicans, this compound displayed an MIC of 21.1 µM (≈ 12.5 µg/mL).

Para-Hydroxymercuribenzoic acid had a pIC50 in [4] of 3.98.
